Active and inactive are the calls of the source. No cut-off for these calls is given here.
What was measured:
[1] = Inhibition of Yersinia PTP
In short: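 Recombinant Yop51* enzyme; p-nitrophenyl phosphate at 0.5–4.0 mM in 0.05 M BISTRIS pH 6.5 with 100 mM NaCl, 0.05% Brij-35, 0.6 vol% DMSO, 0.4 mM EDTA and 1 mM DTT. Substrate and inhibitor were preincubated 5 min at 30 °C, then enzyme was added. Initial rates were read as p-nitrophenol A410 (ε 18,300 M⁻¹ cm⁻¹). Ki came from Lineweaver–Burk analysis at several inhibitor levels, reported as mean and standard deviation.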

[2] = biological target: Receptor-type tyrosine-protein phosphatase beta (Homo sapiens, UniProt P23467); experiment: Inhibition of human recombinant PTPbeta
Receptor-type tyrosine-protein phosphatase beta, sequence (P23467 whole entry): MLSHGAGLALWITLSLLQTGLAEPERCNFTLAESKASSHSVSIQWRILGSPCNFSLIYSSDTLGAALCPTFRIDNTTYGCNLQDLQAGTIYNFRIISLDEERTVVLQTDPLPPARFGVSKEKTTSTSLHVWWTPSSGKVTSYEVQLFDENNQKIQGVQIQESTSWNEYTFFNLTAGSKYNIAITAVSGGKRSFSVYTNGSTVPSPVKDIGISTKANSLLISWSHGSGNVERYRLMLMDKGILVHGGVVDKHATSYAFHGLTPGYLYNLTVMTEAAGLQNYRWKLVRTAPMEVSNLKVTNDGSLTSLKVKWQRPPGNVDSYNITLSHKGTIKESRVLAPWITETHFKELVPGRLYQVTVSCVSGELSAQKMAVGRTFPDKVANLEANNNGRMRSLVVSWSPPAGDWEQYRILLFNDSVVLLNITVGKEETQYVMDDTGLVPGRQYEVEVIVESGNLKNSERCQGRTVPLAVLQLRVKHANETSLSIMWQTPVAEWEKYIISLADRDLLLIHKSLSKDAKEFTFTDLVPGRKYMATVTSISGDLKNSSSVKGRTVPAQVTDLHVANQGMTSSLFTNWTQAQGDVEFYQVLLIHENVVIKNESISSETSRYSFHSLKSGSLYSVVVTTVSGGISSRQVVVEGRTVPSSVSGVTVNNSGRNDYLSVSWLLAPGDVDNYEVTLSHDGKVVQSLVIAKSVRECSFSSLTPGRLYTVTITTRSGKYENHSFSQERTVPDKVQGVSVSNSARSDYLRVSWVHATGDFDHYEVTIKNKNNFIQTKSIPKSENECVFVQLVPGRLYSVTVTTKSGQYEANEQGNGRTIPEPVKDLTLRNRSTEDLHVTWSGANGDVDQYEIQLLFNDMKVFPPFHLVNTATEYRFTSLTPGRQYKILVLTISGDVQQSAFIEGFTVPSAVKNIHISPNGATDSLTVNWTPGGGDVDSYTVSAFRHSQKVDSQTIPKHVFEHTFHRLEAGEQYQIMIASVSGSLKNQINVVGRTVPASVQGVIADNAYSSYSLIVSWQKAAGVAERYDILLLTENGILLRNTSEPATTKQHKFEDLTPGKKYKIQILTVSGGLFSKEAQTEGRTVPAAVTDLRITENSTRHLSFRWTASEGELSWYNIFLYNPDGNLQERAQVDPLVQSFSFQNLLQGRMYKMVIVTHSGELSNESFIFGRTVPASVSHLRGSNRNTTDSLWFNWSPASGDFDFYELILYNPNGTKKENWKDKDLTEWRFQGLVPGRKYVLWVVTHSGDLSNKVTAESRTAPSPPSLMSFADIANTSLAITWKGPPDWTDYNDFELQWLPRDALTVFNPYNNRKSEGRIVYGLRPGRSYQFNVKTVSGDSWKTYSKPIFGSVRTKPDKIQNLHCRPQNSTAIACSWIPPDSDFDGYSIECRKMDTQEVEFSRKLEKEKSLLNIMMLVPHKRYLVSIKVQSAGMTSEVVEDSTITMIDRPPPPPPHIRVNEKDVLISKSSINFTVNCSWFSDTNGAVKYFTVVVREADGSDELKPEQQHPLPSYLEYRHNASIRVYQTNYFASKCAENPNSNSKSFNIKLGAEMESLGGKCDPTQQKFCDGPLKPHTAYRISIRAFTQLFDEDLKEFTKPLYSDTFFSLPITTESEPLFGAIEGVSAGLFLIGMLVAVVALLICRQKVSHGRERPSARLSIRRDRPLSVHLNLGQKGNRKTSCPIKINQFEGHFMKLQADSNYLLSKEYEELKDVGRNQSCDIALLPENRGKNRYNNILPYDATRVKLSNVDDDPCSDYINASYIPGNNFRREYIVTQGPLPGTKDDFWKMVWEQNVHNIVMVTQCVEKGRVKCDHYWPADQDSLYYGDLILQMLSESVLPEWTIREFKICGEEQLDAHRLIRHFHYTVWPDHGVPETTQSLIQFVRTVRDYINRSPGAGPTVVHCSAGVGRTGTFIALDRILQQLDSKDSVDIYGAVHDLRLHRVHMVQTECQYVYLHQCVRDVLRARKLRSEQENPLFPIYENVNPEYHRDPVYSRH
In short: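 Human recombinant PTPβ; 1 mM p-nitrophenyl phosphate preincubated 5 min at 30 °C with varying inhibitor concentrations in 0.05 M BISTRIS pH 7.0 with 100 mM NaCl, 0.05% Brij-35, 0.8 vol% DMSO and 1 mM diethylenetriamine pentaacetic acid. Enzyme was added to start the reaction and A410 was followed over time. IC50 is the concentration halving activity after 5 min. For competitive inhibition, Ki was taken as ½ IC50 at substrate equal to Km.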

Homo sapiens = species on record: Homo sapiens; experiment: Inhibition of human PP1 at 50 uM
[3] = Selectivity for human recombinant PTPbeta over Yersinia PTP

Row | Structure (SMILES) | Ki [1] [µM] | IC50 [2] [µM] | Activity (Homo sapiens) | fold change (FC) [3]
1 | O=P(O)(O)Cc1cc2c(O)c(c1)Cc1cc(CP(=O)(O)O)cc(c1O)Cc1cc(CP(=O)(O)O)cc(c1O)Cc1cc(CP(=O)(O)O)cc(c1O)C2 | 0.92 | 3.8 | inactive | 
2 | O=P(O)(O)Cc1cc2c(O)c(c1)Sc1cc(CP(=O)(O)O)cc(c1O)Sc1cc(CP(=O)(O)O)cc(c1O)Sc1cc(CP(=O)(O)O)cc(c1O)S2 | 0.22 | 0.13 | inactive | 3
3 | CCCOc1c2cccc1Cc1cc(C(P(=O)(O)O)P(=O)(O)O)cc(c1O)Cc1cccc(c1OCCC)Cc1cccc(c1O)C2 | 7.1 |  |  | 
4 | CCCOc1c2cccc1Cc1cc(C(P(=O)(O)O)P(=O)(O)O)cc(c1O)Cc1cccc(c1OCCC)Cc1cc(C(P(=O)(O)O)P(=O)(O)O)cc(c1O)C2 | 1.4 | 32 | inactive | 
5 | O=P(O)(O)C(c1ccc(O)cc1)P(=O)(O)O | 570 |  |  | 
6 | O=P(O)(O)C(c1cc2c(O)c(c1)Cc1cc(C(P(=O)(O)O)P(=O)(O)O)cc(c1O)Cc1cc(C(P(=O)(O)O)P(=O)(O)O)cc(c1O)Cc1cc(C(P(=O)(O)O)P(=O)(O)O)cc(c1O)C2)P(=O)(O)O | 40 |  |  | 

From ChEMBL document CHEMBL1153248, “Inhibition of Yersinia protein tyrosine phosphatase by phosphonate derivatives of calixarenes” (Bioorg Med Chem Lett, 2010)
